Test results published in ChEMBL document CHEMBL1148012, “Synthesis, inhibition and binding of simple non-nitrogen inhibitors of monoamine transporters” (Bioorg Med Chem, 2007).

What was measured:
[1] = target: T1, Sodium-dependent noradrenaline transporter (Homo sapiens, UniProt P23975); experiment: Displacement of [125I]RTI55 from human NET expressed in COS1 cell membrane; assay type: cell membranes, COS-1
[2] = target: T2, Sodium-dependent dopamine transporter (Homo sapiens, UniProt Q01959); experiment: Displacement of [125I]RTI55 from human DAT expressed in COS1 cell membrane; assay type: cell membranes, COS-1
T2 sequence (Q01959 whole entry): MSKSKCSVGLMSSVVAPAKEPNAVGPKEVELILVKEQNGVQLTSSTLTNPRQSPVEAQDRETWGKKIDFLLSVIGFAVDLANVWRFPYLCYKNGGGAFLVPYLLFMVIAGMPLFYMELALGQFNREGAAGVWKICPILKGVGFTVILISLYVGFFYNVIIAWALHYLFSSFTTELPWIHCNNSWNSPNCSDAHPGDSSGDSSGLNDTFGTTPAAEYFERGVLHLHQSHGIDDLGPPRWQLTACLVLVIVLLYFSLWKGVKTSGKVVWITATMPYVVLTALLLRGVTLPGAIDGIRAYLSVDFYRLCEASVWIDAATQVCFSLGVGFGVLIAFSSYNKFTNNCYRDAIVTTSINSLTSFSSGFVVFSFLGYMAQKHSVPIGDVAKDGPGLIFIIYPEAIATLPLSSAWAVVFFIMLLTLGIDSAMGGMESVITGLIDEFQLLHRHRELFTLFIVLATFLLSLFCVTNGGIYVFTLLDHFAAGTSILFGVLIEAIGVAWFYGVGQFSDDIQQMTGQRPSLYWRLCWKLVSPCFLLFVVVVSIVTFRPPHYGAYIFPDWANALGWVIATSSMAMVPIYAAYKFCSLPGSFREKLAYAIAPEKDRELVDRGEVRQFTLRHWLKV
Outline: (§1)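 Membranes from COS-1 cells stably transfected with hDAT or hSERT (pIRES, blasticidin selection), homogenised and washed, resuspended in PBSCM. Filtration onto PEI-soaked GF/B filters, scintillation counting.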

[3] = target: T3, Sodium-dependent serotonin transporter (Homo sapiens, UniProt P31645); experiment: Displacement of [125I]RTI55 from human SERT expressed in COS1 cell membrane; assay type: cell membranes, COS-1; outline: as §1
T3 sequence (P31645 whole entry): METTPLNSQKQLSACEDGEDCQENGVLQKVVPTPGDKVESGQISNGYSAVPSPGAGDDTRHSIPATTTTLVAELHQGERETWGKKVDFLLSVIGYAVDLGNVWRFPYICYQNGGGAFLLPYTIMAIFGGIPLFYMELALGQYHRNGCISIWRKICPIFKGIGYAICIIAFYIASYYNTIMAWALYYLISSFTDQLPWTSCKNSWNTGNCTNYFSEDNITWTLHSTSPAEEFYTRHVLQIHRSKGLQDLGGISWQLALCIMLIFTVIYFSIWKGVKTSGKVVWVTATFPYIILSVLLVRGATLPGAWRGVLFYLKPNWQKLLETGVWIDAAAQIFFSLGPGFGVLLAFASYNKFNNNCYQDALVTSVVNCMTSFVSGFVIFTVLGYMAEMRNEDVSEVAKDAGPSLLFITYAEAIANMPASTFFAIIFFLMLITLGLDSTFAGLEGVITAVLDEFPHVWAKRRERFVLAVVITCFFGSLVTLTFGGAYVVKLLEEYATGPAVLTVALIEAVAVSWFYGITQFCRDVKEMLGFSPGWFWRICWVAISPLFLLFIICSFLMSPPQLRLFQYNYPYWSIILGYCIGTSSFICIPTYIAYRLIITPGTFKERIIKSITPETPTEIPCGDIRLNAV

[4] = target: T1, Sodium-dependent noradrenaline transporter; experiment: Inhibition of [3H]DA uptake in human NET expressed in COS1 cell membrane; assay type: functional, cell-based, COS-1
[5] = target: T2, Sodium-dependent dopamine transporter; experiment: Inhibition of [3H]DA uptake in human DAT expressed in COS1 cell membrane; assay type: functional, cell-based, COS-1
Outline: (§2)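 Intact COS-1 cells stably expressing hDAT, grown two days at 37 °C, washed in PBSCM pH 7.4. Drug dilutions preincubated 30 min, then 30–100 nM [3H]DA added with drug. Uptake 10 min at 20 °C, stopped by aspiration and washing. Accumulated radioactivity counted after solubilising cells in scintillant. IC50 determined.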

[6] = target: T3, Sodium-dependent serotonin transporter; experiment: Inhibition of [3H]SER uptake in human SERT expressed in COS1 cell membrane; assay type: functional, cell-based, COS-1
Outline: as §2, with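 “hSERT,” for “hDAT,”, “[3H]5-HT” for “[3H]DA”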

T1 sequence (P23975 whole entry): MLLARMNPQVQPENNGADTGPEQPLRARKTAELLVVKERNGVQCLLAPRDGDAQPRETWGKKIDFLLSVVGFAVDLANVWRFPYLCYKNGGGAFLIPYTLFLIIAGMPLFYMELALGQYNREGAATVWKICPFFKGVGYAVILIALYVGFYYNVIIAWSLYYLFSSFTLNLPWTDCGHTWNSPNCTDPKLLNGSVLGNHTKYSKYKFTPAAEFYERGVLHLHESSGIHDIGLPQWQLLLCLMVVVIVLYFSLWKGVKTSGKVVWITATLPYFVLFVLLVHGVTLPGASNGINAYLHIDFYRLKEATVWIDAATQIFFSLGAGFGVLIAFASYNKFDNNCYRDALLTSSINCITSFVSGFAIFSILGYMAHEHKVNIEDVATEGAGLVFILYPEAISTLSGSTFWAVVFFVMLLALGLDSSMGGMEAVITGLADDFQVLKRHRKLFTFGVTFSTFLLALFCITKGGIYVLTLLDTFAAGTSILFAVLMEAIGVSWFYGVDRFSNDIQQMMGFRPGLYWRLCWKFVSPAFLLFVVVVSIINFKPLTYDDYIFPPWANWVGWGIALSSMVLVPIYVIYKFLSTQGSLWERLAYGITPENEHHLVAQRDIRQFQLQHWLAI

## COC(=O)c1ccccc1-c1ccc2ccccc2c1
[1]
  Ki: 46.7 µM
[2]
  Ki: 4.06 µM
[3]
  Ki: 620 µM

## COC(=O)[C@@H]1CCCCC[C@@H]1c1ccc(-c2ccccc2)cc1
[1]
  Ki: 51 µM
[2]
  Ki: 313 µM
[3]
  Ki: 73 µM

## COC(=O)C1=C(c2cccc(Cl)c2)CCCC1
[1]
  Ki: 339 µM
[2]
  Ki: 22 µM
[4]
  Ki: 871 µM
[3]
  Ki: 1180 µM
[5]
  Ki: 26 µM

## COC(=O)C1=C(c2ccc3ccccc3c2)CCCC1
[1]
  Ki: 81 µM
[2]
  Ki: 12 µM
[4]
  Ki: 10 µM
[3]
  Ki: 109 µM
[5]
  Ki: 1.5 µM

## COC(=O)C1=C(c2ccc(-c3ccccc3)cc2)CCCC1
[1]
  Ki: 215 µM
[2]
  Ki: 264 µM
[3]
  Ki: 841 µM

## COC(=O)C1=C(c2ccc(C(C)(C)C)cc2)CCCC1
[1]
  Ki: 1100 µM
[2]
  Ki: 605 µM
[3]
  Ki: 2250 µM

## COC(=O)C1=C(c2ccc(-c3ccccc3)cc2)CCCCC1
[1]
  Ki: 13 µM
[2]
  Ki: 2 µM
[4]
  Ki: 3.9 µM
[3]
  Ki: 32 µM
[5]
  Ki: 0.81 µM

## C/C=C/C1=C(c2ccc(Cl)c(Cl)c2)CCCC1
[1]
  Ki: 255 µM
[2]
  Ki: 11 µM
[3]
  Ki: 381 µM
[5]
  Ki: 42 µM

## COC(=O)C1=C(c2ccc(C(C)(C)C)cc2)CCCCC1
[1]
  Ki: 62 µM
[2]
  Ki: 884 µM
[3]
  Ki: 1040 µM

## COC(=O)C1=C(c2cccc(Cl)c2)CCC1
[1]
  Ki: 470 µM
[2]
  Ki: 34 µM
[4]
  Ki: 285 µM
[3]
  Ki: 2240 µM
[5]
  Ki: 3.3 µM

## COC(=O)C1=C(c2ccc(OC)cc2)CCC1
[1]
  Ki: 550 µM
[2]
  Ki: 140 µM
[4]
  Ki: 1390 µM
[3]
  Ki: 2690 µM
[5]
  Ki: 6.3 µM

## COC(=O)C1=C(c2cccc(N)c2)CCC1
[1]
  Ki: 1320 µM
[2]
  Ki: 875 µM
[4]
  Ki: 247 µM
[3]
  Ki: 1950 µM
[5]
  Ki: 121 µM
[6]
  Ki: 2900 µM

## COC(=O)C1=C(c2ccc([N+](=O)[O-])cc2)CCC1
[1]
  Ki: 111 µM
[2]
  Ki: 6.54 µM
[3]
  Ki: 1140 µM

## COC(=O)C1=C(c2ccc(OC(F)(F)F)cc2)CCC1
[1]
  Ki: 2880 µM
[2]
  Ki: 2650 µM
[3]
  Ki: 3800 µM

## COC(=O)C1=C(c2ccc(C(C)=O)cc2)CCC1
[1]
  Ki: 240 µM
[2]
  Ki: 335 µM
[4]
  Ki: 646 µM
[3]
  Ki: 296 µM
[5]
  Ki: 49 µM
[6]
  Ki: 1160 µM

## COC(=O)C1=C(c2ccc(Cl)cc2)CCCC1
[1]
  Ki: 993 µM
[2]
  Ki: 85 µM
[4]
  Ki: 314 µM
[3]
  Ki: 1860 µM
[5]
  Ki: 0.589 µM

## COC(=O)C1=C(c2cccc([N+](=O)[O-])c2)CCCC1
[1]
  Ki: 121 µM
[2]
  Ki: 239 µM
[3]
  Ki: 28.7 µM

## COC(=O)C1=C(c2ccc(Cl)c(Cl)c2)CCCCC1
[1]
  Ki: 15 µM
[2]
  Ki: 1.36 µM
[4]
  Ki: 4.72 µM
[3]
  Ki: 149 µM
[5]
  Ki: 0.515 µM

## COC(=O)[C@@H]1CCCC[C@@H]1c1ccccc1
[1]
  Ki: 1360 µM
[2]
  Ki: 975 µM
[3]
  Ki: 1510 µM

## COC(=O)[C@@H]1CCCC[C@@H]1c1ccc(-c2ccccc2)cc1
[1]
  Ki: 658 µM
[2]
  Ki: 830 µM
[3]
  Ki: 390 µM

## COC(=O)C1=C(c2ccccc2)CCCC1
[1]
  Ki: 2500 µM
[2]
  Ki: 630 µM
[3]
  Ki: 668 µM

## COC(=O)C1=C(c2cccc(C(F)(F)F)c2)CCCC1
[1]
  Ki: 2110 µM
[2]
  Ki: 1050 µM
[3]
  Ki: 5020 µM

## COC(=O)[C@@H]1CCCCC[C@@H]1c1ccc(C(C)(C)C)cc1
[1]
  Ki: 94 µM
[2]
  Ki: 1140 µM
[3]
  Ki: 1800 µM

## CCOC(=O)C1=C(c2ccc(Cl)c(Cl)c2)CCNC1
[1]
  Ki: 2.5 µM
[2]
  Ki: 0.922 µM
[3]
  Ki: 0.217 µM

## COC(=O)C1=C(c2ccc(Cl)c(Cl)c2)CCC1
[1]
  Ki: 11 µM
[2]
  Ki: 1.9 µM
[4]
  Ki: 28 µM
[3]
  Ki: 785 µM
[5]
  Ki: 5.5 µM

## CCOC(=O)C1=C(c2ccc3ccccc3c2)CCNC1
[1]
  Ki: 0.268 µM
[2]
  Ki: 0.079 µM
[3]
  Ki: 0.44 µM

## COC(=O)[C@@H]1CCCC[C@@H]1c1cccc(C(F)(F)F)c1
[1]
  Ki: 991 µM
[2]
  Ki: 569 µM
[3]
  Ki: 1910 µM

## COC(=O)[C@@H]1CCCC[C@@H]1c1ccc(C(C)(C)C)cc1
[1]
  Ki: 675 µM
[2]
  Ki: 766 µM
[3]
  Ki: 9120 µM

## COC(=O)[C@@H]1CCCC[C@@H]1c1ccc(C(F)(F)F)cc1
[1]
  Ki: 439 µM
[2]
  Ki: 222 µM
[3]
  Ki: 185 µM

## COC(=O)C1=C(c2ccc(Cl)cc2)CCC1
[1]
  Ki: 420 µM
[2]
  Ki: 18 µM
[4]
  Ki: 178 µM
[3]
  Ki: 2840 µM
[5]
  Ki: 2.1 µM

## COC(=O)C1=C(c2ccc(O)cc2)CCCC1
[1]
  Ki: 675 µM
[2]
  Ki: 231 µM
[4]
  Ki: 499 µM
[3]
  Ki: 573 µM

## COC(=O)C1=C(c2ccc(Cl)c(Cl)c2)CCCC1
[1]
  Ki: 14 µM
[2]
  Ki: 2.1 µM
[4]
  Ki: 4.9 µM
[3]
  Ki: 228 µM
[5]
  Ki: 0.625 µM

## COC(=O)C1=C(c2ccc3ccccc3c2)CCC1
[1]
  Ki: 39 µM
[2]
  Ki: 4.1 µM
[4]
  Ki: 26 µM
[3]
  Ki: 417 µM
[5]
  Ki: 7 µM

## COC(=O)C1=C(c2ccc(C(C)(C)C)cc2)CCC1
[1]
  Ki: 789 µM
[2]
  Ki: 302 µM
[3]
  Ki: 1460 µM

## COC(=O)C1=C(c2cccc(Cl)c2)CCCCC1
[1]
  Ki: 85 µM
[2]
  Ki: 22 µM
[3]
  Ki: 463 µM
[5]
  Ki: 3.78 µM

## CCOC(=O)C1=C(c2cccc([N+](=O)[O-])c2)CCNC1
[1]
  Ki: 10 µM
[2]
  Ki: 20.6 µM
[3]
  Ki: 3 µM

## COC(=O)C1=C(c2ccc(OC(F)(F)F)cc2)CCCC1
[1]
  Ki: 2540 µM
[2]
  Ki: 1660 µM
[3]
  Ki: 4680 µM

## COC(=O)C1=C(c2ccc(S(C)(=O)=O)cc2)CCC1
[3]
  Ki: 3390 µM

## COC(=O)C1=C(c2ccc(Cl)cc2)CCCCC1
[1]
  Ki: 84 µM
[2]
  Ki: 15 µM
[4]
  Ki: 20 µM
[3]
  Ki: 706 µM
[5]
  Ki: 2.2 µM

## COC(=O)C1=C(c2ccc3ccccc3c2)CCCCC1
[1]
  Ki: 68 µM
[2]
  Ki: 392 µM
[3]
  Ki: 532 µM

## COC(=O)C1=C(c2ccc(C(F)(F)F)cc2)CCCC1
[1]
  Ki: 2020 µM
[2]
  Ki: 590 µM
[3]
  Ki: 4710 µM

## COC(=O)[C@@H]1CCCC[C@@H]1c1ccc(OC(F)(F)F)cc1
[1]
  Ki: 719 µM
[2]
  Ki: 1180 µM
[3]
  Ki: 605 µM

## COC(=O)[C@@H]1CN(C)CC[C@@H]1c1ccc(I)cc1 (racemic)
[1]
  Ki: 0.855 µM
[2]
  Ki: 0.323 µM
[3]
  Ki: 0.287 µM

## COC(=O)[C@@H]1CN(C)CC[C@H]1c1ccc(I)cc1 (racemic)
[1]
  Ki: 2.3 µM
[2]
  Ki: 1.25 µM
[3]
  Ki: 2.81 µM

## COC(=O)[C@@H]1CN(C)CC[C@@H]1c1ccccc1 (racemic)
[1]
  Ki: 35.2 µM
[2]
  Ki: 8.51 µM
[3]
  Ki: 27 µM

## COC(=O)[C@@H]1CN(C)CC[C@H]1c1ccccc1 (racemic)
[1]
  Ki: 36.3 µM
[2]
  Ki: 17.4 µM
[3]
  Ki: 46.7 µM

## COC(=O)[C@@H]1CN(C)CC[C@@H]1c1ccc(Cl)c(Cl)c1 (stereo in doubt)
[1]
  Ki: 41.6 µM
[2]
  Ki: 59.4 µM

## COC(=O)[C@@H]1CN(C)CC[C@@H]1c1ccc(Cl)c(Cl)c1 (stereo in doubt; 3a)
[1]
  Ki: 3.91 µM
[2]
  Ki: 0.322 µM

## COC(=O)[C@H]1[C@@H](c2ccc(I)cc2)C[C@H]2CC[C@@H]1N2C [IODINE 2BETA-CARBOMETHOXY-3BETA-(4 IODOPHENYL)-TROPANE]
[1]
  Ki: 0.034 µM
[2]
  Ki: 0.004 µM
[4]
  Ki: 0.01 µM
[3]
  Ki: 0.006 µM
[5]
  Ki: 0.009 µM
[6]
  Ki: 0.004 µM
